The data set in a line: Toxicity liver stage against HepG2, at 10uM. The class given is cell-based. The arrangement: test concentration 10 uM, cell line HepG2-A16-CD81EGFP. As to conditions: human, HepG2-A16-CD81EGFP cells; read-out: INHIBITION
The essentials: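 Uninfected HepG2-A16-CD81EGFP cells, 3 × 10^3 per well, 1536-well, plated on prespotted compound at 10 μM final, parasite-free screening media added to match infected plates; puromycin 10 μM positive, DMSO 0.5% negative; run in parallel with 48 h PbLuc assay at 37 °C, 5% CO2; viability by CellTiter-Glo luminescence, normalized to controls.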
In the case of `CC(C)(C)c1cc(CN2C[C@@H]3CC[C@H]2CN(Cc2ccccn2)C3)n[nH]1`, the cytotoxicity at 10 µM was -0.123%.
For `Cc1cccc(OC2CCN(c3nccnc3C#N)CC2)n1` the value was 1.1%; for `Cc1cc(N2CCC(N(C)C(=O)c3ccc(C#N)cc3)CC2)nc(C)n1`, 26.7%; for `COc1ccc(NC(=O)N(CC2CCOC2)C2CC2)cn1` (centres undefined), -6.95%.
Regarding `c1ccc(-c2nc(CN3CCOC(Cn4cccn4)C3)co2)cc1` (centres undefined), the cytotoxicity at 10 µM amounted to 0.724%.
On to `CCS(=O)(=O)NCC(=O)Nc1cc(CC(C)(C)C)n[nH]1`, for which the cytotoxicity at 10 µM was found to be 5.01%.
For `COCCN1CCc2c(CNC(=O)c3nccn3C)cncc2C1` the value was -107%; for `CCCc1nc(C(=O)N2CCN(C(=O)c3ccc(OC)cc3)CC2)cs1`, -3.07%.
For the compound `CC(O)(CN1CCC2(CC1)OCCO2)c1cccc(C(F)(F)F)c1` (centres undefined), the cytotoxicity at 10 µM was -9.21%.
For `O=C(O)[C@@H]1CN(C(=O)CN2CCCCCC2)C[C@H]1c1ccccc1` the value was 4.97%; for `COc1cc(CNCC2CN(C3CC3)CCO2)cc(OC)c1` (centres undefined), -24.3%; for `Cc1ccccc1-c1noc(CN2CCOC(Cn3cccn3)C2)n1` (centres undefined), -5.04%.
As to `O=c1[nH]c2cc(S(=O)(=O)N3CCC(c4ccsc4)CC3)ccc2o1`, the cytotoxicity at 10 µM was -9.69%.
For `CCNC(=O)NC(=O)CNc1cccc(C(=O)c2ccccc2)c1` the value was 3.18%; for `O=S(=O)(C1CC1)N1CCC2(CN(c3ccccn3)C2)C1`, 5.25%; for `COc1c(C)cnc(CN(C)C2CCN(C3CCOCC3)CC2)c1C`, -17.7%.
In the case of `Cc1cnn(C2CCCN(C(=O)c3ccc(OCC4CC4)nc3)C2)c1` (centres undefined), the cytotoxicity at 10 µM was -4.04%.
As for `O=C(NCCNc1ncccn1)c1ccc(Br)cc1`, the figure is -0.628%; as for `O=C(CCc1ccccc1)C1CCCN(C(=O)c2ncc(F)cc2F)C1` (centres undefined), -17.4%.
As for `Cc1ccccc1-n1ccc2nc(N3CCCC3)ncc2c1=O`, the figure is -5.1%.
With `CC(=O)c1cn(CCC(=O)NCCCC(=O)O)c2ccccc12`, the cytotoxicity at 10 µM was -1.63%.
For `O=C(c1ccc[nH]1)N1CCc2c(COCC3CC3)cncc2C1` the value was 5.71%; for `COC[C@@H]1CC[C@H]2[C@H](CCN2C(=O)c2ccncc2F)O1`, -8.82%; for `CCN1CCn2c(C)cnc2C12CCN(C(=O)Cc1ccccc1)CC2`, 4.59%.
As for `Cn1cc(CN2CCCC(Cn3cc(CCCO)nn3)C2)cn1` (centres undefined), the figure is -3.51%; as for `COc1ccc(Oc2ncccc2NC(=O)N2CCOCC2)cc1`, 9.11%.
For `O=C(NCc1ccccn1)[C@@]12CCO[C@@H]1CCN(Cc1ccccn1)C2` the value was -112%; for `O=C(COC1CCCCC1)N1CCCC(n2ccnc2)C1` (centres undefined), -19.7%.
Take `CCC(CNC(=O)NC1CCN(C)CC1)Oc1ccccc1Cl` (centres undefined): the cytotoxicity at 10 µM is 5.47%.
As for `Cc1ccccc1CN(C)C(=O)CN1CCCCC1Cn1cncn1` (centres undefined), the figure is 8.44%; as for `COCCN1CCN(Cc2c(C)noc2C)Cc2cccnc21`, -70.1%; as for `COc1ccnc(NC(=O)c2cscn2)c1`, 9.72%.
As for `Cc1ccc(CN2C[C@@H]3COC[C@H](NS(C)(=O)=O)[C@@H]3C2)o1`, the figure is 0.415%; as for `Cc1nc(C2CCCN2CCCS(=O)(=O)c2ccccc2)no1` (centres undefined), -4.42%.
For `CC(C)N(C)Cc1nnc2n1CCN(Cc1ccncc1)CC2` the value was -2.42%.
For `Nc1cc(-c2cccc3c2CCNC3)ncn1`, the cytotoxicity at 10 µM was -8.27%.
As for `COc1ccc(C(=O)NS(=O)(=O)c2cncc(Br)c2)cc1`, the figure is -1.91%.
Consider `NC(=O)C1CCN(C(=O)CCSCc2ccccc2)CC1`, for which the cytotoxicity at 10 µM was found to be 4.22%.
As for `Cc1cc(C)nc(Nc2cccc(C3CCCN(S(C)(=O)=O)C3)n2)n1` (centres undefined), the figure is -9.62%.

These data come from ChEMBL document CHEMBL4513216, “Probing the Open Global Health Chemical Diversity Library for Multistage-Active Starting Points for Next-Generation Antimalarials” (ACS Infect Dis, 2020).
